This note sets out measurements from PMC3775715 (Chemistry & biology, 2012).

One experiment has as its system A549 cells. Nature of the experiment: Metabolomics of steady-state metabolite levels in A549 cells. It counts as cell-based, human. The settings on record: 24 hr, 0.5 uM for 9.
The target in a further experiment is recombinant PKM2 (Homo sapiens, UniProt P14618). Kind of experiment: Biochemical activity assay against recombinant PKM2. The settings on record: for reactivation of PKM2 inhibited by phenylalanine: PKM2 preincubated with phenylalanine for 30 min. The method in brief: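 Recombinant PKM2 was preincubated with phenylalanine for 30 min. Test compound or FBP was then added for 30 min, after which pyruvate kinase activity was measured.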

Each structure is given as a SMILES string.

recombinant PKM2, sequence (P14618 whole entry): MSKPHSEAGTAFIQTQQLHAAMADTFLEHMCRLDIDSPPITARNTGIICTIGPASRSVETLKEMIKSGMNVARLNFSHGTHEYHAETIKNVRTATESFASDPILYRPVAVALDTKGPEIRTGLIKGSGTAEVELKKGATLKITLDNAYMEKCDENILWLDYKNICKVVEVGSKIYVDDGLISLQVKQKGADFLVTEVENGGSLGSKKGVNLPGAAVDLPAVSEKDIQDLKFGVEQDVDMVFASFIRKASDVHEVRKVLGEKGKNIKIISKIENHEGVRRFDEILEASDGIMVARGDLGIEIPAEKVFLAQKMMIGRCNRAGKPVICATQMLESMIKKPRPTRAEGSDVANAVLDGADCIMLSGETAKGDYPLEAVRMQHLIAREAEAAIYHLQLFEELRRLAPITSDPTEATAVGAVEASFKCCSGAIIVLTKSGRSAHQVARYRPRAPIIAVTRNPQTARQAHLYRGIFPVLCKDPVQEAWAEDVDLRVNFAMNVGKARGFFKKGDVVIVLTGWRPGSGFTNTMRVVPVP

For the compound `CCCCS(=N)(=O)CC[C@H](N)C(=O)O` (stereo partly shown) [BSO, buthionine sulfoxime], the “changes in steady-state metabolite levels” value in the experiment on A549 cells is reported as “induced robust changes in steady-state metabolite pools”. As to `O=C(COP(=O)(O)O)[C@@H](O)[C@H](O)[C@H](O)COP(=O)(O)O` [FBP, fructose 1,6-bisphosphate], on recombinant PKM2, the “reactivation of PKM2 inhibited by phenylalanine” value is “partially reactivate PKM2 to the low basal level of activity”. Take `N[C@@H](CO)C(=O)O` [Serine, serine]: at recombinant PKM2 (PKM2 inhibited with phenylalanine), the “change in potency for PKM2 inhibited with phenylalanine” value was “eight times loss in potency”. The “reactivation of PKM2 inhibited by phenylalanine” value on recombinant PKM2 was “partially restore the activity of PKM2”.
